Source: ChEMBL document CHEMBL1136006, “New PET imaging agent for the serotonin transporter: [(18)F]ACF (2-[(2-amino-4-chloro-5-fluorophenyl)thio]-N,N-dimethyl-benzenmethanamine)” (J Med Chem, 2002)

Assays:
[1] = test system: Rattus norvegicus; test: Ratio of effect of pretreatment with (+)-McN5652 with a dose of 2 mg/kg (i.v.) on specific binding of [18F]ACF in rat brain cortex to that of cerebellum; type: ADME, organism-based; set-up: dose 2 mg/kg, route intravenous; conditions: in vivo, iv
Method in brief: (§1)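 Rats (three per point) pretreated iv with competing drug at 2 mg/kg or saline (control) 5 min before iv [18F]ACF (50 μCi). At 1 h post tracer, brain regions (cortex, striatum, hippocampus, cerebellum, hypothalamus, remainder) dissected, weighed, counted as % dose/g and expressed as ratio to cerebellum. Average ± SD; ANOVA with Dunnett's test vs saline controls, p < 0.05.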

[2] = species on record: Rattus norvegicus; test: Ratio of regional brain distribution of [18F]ACF radiolabeled compound in rat hypothalamus to that of cerebellum after 120 min; type: ADME, organism-based; conditions: in vivo, 2 h
Method in brief: (§2)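 Rats (three per group) under ether anesthesia got 30 μCi tracer in 0.2 mL saline into the femoral vein and were killed by cardiac excision at the stated time. Cortex, striatum, hippocampus, cerebellum, hypothalamus and the rest of brain were dissected, weighed and gamma counted. %dose/g was taken against counts of a diluted initial dose. Regional ratios are each region's %dose/g over cerebellum's. Mean ± SD.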

[3] = species on record: Rattus norvegicus; test: Organ distribution of [18F]-ACF radiolabeled compound in rat brain after 60 min; type: ADME, organism-based; conditions: in vivo, 1 h
Method in brief: (§3)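 Under ether anesthesia, 30 μCi no-carrier-added tracer in 0.2 mL saline injected into the femoral vein. Rats killed by cardiac excision at the stated time. Organs were removed, weighed and counted; % dose/organ was calculated against counts of a 1% initial-dose standard. Three rats per time, average ± SD.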

[4] = species on record: Rattus norvegicus; test: Ratio of regional brain distribution of [18F]ACF radiolabeled compound in rat cerebellum to that of cerebellum after 240 min; type: ADME, organism-based; conditions: in vivo, 4 h; method in brief: as §2
[5] = species on record: Rattus norvegicus; test: Ratio of regional brain distribution of [18F]ACF radiolabeled compound in rat striatum to that of cerebellum after 30 min; type: ADME, organism-based; conditions: in vivo, 0.5 h; method in brief: as §2
[6] = test system: Rattus norvegicus; test: Effect of pretreatment with (+)-McN5652 with a dose of 2 mg/kg (i.v.) on specific binding of [18F]ACF in rat brain blood; type: ADME, organism-based; set-up: dose 2 mg/kg, route intravenous; conditions: in vivo, iv
Method in brief: (§4)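 Rats pretreated iv with drug (2 mg/kg) or saline 5 min before iv [18F]ACF (50 μCi). Sacrificed 1 h after tracer. Brain regions were dissected, weighed and counted, and % dose/g was calculated against a diluted initial dose. Drug-treated rats were compared with saline controls by ANOVA/Dunnett's test (p<0.05). Three rats per point, average ± SD.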

[7] = species on record: Rattus norvegicus; test: Organ distribution of [18F]-ACF radiolabeled compound in rat spleen after 120 min; type: ADME, organism-based; conditions: in vivo, 2 h; method in brief: as §3
[8] = species on record: Rattus norvegicus; test: Ratio of regional brain distribution of [18F]-ACF radiolabeled compound in rat hippocampus to that of cerebellum after 30 min; type: ADME, organism-based; conditions: in vivo, 0.5 h
Method in brief: (§5)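 Rats, three per time point, given 30 μCi tracer in 0.2 mL saline into femoral vein under ether anesthesia; killed at 2, 30, 60, 120 or 240 min. Cortex, striatum, hippocampus, cerebellum, hypothalamus and rest of brain dissected, weighed, counted; % dose/g against diluted initial dose, then each region divided by cerebellum. Average of three rats ± SD.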

[9] = test system: Rattus norvegicus; test: Effect of pretreatment with methylphenidate with a dose of 2 mg/kg (i.v.) on specific binding of [18F]ACF in rat brain blood; type: ADME, organism-based; set-up: dose 2 mg/kg, route intravenous; conditions: in vivo, iv; method in brief: as §4
[10] = species on record: Rattus norvegicus; test: Organ distribution of [18F]-ACF radiolabeled compound in rat bone after 30 min; type: ADME, organism-based, Bone element; conditions: in vivo, 0.5 h; method in brief: as §3
[11] = species on record: Rattus norvegicus; test: Ratio of regional brain distribution of [18F]-ACF radiolabeled compound in rat hypothalamus to that of cerebellum after 2 min; type: ADME, organism-based; conditions: in vivo; method in brief: as §2
[12] = test system: Rattus norvegicus; test: Ratio of effect of pretreatment with nisoxatine with a dose of 2 mg/kg (i.v.) on specific binding of [18F]ACF in rat brain striatum to that of cerebellum; type: ADME, organism-based; set-up: dose 2 mg/kg, route intravenous; conditions: in vivo, iv; method in brief: as §1
[13] = species on record: Rattus norvegicus; test: Regional brain distribution of [18F]ACF radiolabeled compound in rat remainder (rest of brain) after 2 min; type: ADME, organism-based; conditions: in vivo; method in brief: as §2
[14] = species on record: Rattus norvegicus; test: Ratio of regional brain distribution of [18F]-ACF radiolabeled compound in rat cortex to that of cerebellum after 240 min; type: ADME, organism-based; conditions: in vivo, 4 h; method in brief: as §5
[15] = species on record: Rattus norvegicus; test: Organ distribution of [18F]-ACF radiolabeled compound in rat liver after 120 min; type: ADME, organism-based; conditions: in vivo, 2 h; method in brief: as §3
[16] = test system: Rattus norvegicus; test: Ratio of effect of pretreatment with nisoxatine with a dose of 2 mg/kg (i.v.) on specific binding of [18F]ACF in rat brain cerebellum to that of cerebellum; type: ADME, organism-based; set-up: dose 2 mg/kg, route intravenous; conditions: in vivo, iv; method in brief: as §1
[17] = species on record: Rattus norvegicus; test: Organ distribution of [18F]ACF radiolabeled compound in rat bone after 2 min; type: ADME, organism-based, Bone element; conditions: in vivo
Method in brief: (§6)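 Rats, three per time point, under ether anesthesia; 30 μCi tracer in 0.2 mL saline injected into femoral vein. Sacrificed by cardiac excision under ether at 2, 30, 60, 120 or 240 min. Organs removed, weighed and counted; % dose/organ calculated against counts of 1% of initial dose counted at the same time. Average of three rats ± SD.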

[18] = species on record: Rattus norvegicus; test: Organ distribution of [18F]-ACF radiolabeled compound in rat heart after 30 min; type: ADME, organism-based; conditions: in vivo, 0.5 h; method in brief: as §3
[19] = Effect of pretreatment with nisoxatine with a dose of 2 mg/kg (i.v.) on specific binding of [18F]ACF in rat brain cerebellum; type: functional, organism-based; set-up: dose 2 mg/kg; method in brief: as §4
[20] = species on record: Rattus norvegicus; test: Ratio of regional brain distribution of [18F]ACF radiolabeled compound in rat striatum to that of cerebellum after 60 min; type: ADME, organism-based; conditions: in vivo, 1 h; method in brief: as §2
[21] = species on record: Rattus norvegicus; test: Organ distribution of [18F]ACF radiolabeled compound in rat heart after 60 min; type: ADME, organism-based; conditions: in vivo, 1 h; method in brief: as §6
[22] = test system: Rattus norvegicus; test: Effect of pretreatment with methylphenidate with a dose of 2 mg/kg (i.v.) on specific binding of [18F]-ACF in rat brain remainder; type: ADME, organism-based; set-up: dose 2 mg/kg, route intravenous; conditions: in vivo, iv; method in brief: as §4
[23] = species on record: Rattus norvegicus; test: Ratio of regional brain distribution of [18F]-ACF radiolabeled compound in rat remainder to that of cerebellum after 240 min; type: ADME, organism-based; conditions: in vivo, 4 h; method in brief: as §2
[24] = species on record: Rattus norvegicus; test: Organ distribution of [18F]-ACF radiolabeled compound in rat muscle after 240 min; type: ADME, organism-based, Muscle tissue; conditions: in vivo, 4 h; method in brief: as §3
[25] = test system: Rattus norvegicus; test: Ratio of effect of pretreatment with (+)-McN5652 with a dose of 2 mg/kg (i.v.) on specific binding of [18F]-ACF in rat brain hippocampus to that of cerebellum; type: ADME, organism-based; set-up: dose 2 mg/kg, route intravenous; conditions: in vivo, iv; method in brief: as §1
[26] = species on record: Rattus norvegicus; test: Organ distribution of [18F]ACF radiolabeled compound in rat bone after 120 min; type: ADME, organism-based, Bone element; conditions: in vivo, 2 h; method in brief: as §6
[27] = test system: Rattus norvegicus; test: Ratio of effect of pretreatment with methylphenidate with a dose of 2 mg/kg (i.v.) on specific binding of [18F]-ACF in rat brain remainder to that of cerebellum; type: ADME, organism-based; set-up: dose 2 mg/kg, route intravenous; conditions: in vivo, iv; method in brief: as §1
[28] = species on record: Rattus norvegicus; test: Organ distribution of [18F]ACF radiolabeled compound in rat blood after 60 min; type: ADME, organism-based; conditions: in vivo, 1 h; method in brief: as §6
[29] = test system: Rattus norvegicus; test: Ratio of effect of pretreatment with methylphenidate with a dose of 2 mg/kg (i.v.) on specific binding of [18F]ACF in rat brain cortex to that of cerebellum; type: ADME, organism-based; set-up: dose 2 mg/kg, route intravenous; conditions: in vivo, iv; method in brief: as §1
[30] = species on record: Rattus norvegicus; test: Ratio of regional brain distribution of [18F]-ACF radiolabeled compound in rat cerebellum to that of cerebellum after 2 min; type: ADME, organism-based; conditions: in vivo; method in brief: as §5
[31] = species on record: Rattus norvegicus; test: Organ distribution of [18F]ACF radiolabeled compound in rat kidney after 120 min; type: ADME, organism-based; conditions: in vivo, 2 h; method in brief: as §6
[32] = species on record: Rattus norvegicus; test: Regional brain distribution of [18F]-ACF radiolabeled compound in rat remainder (rest of brain) after 30 min; type: ADME, organism-based; conditions: in vivo, 0.5 h; method in brief: as §2
[33] = species on record: Rattus norvegicus; test: Regional brain distribution of [18F]ACF radiolabeled compound in rat cortex after 120 min; type: ADME, organism-based; conditions: in vivo, 2 h; method in brief: as §2
[34] = species on record: Rattus norvegicus; test: Organ distribution of [18F]ACF radiolabeled compound in rat brain after 2 min; type: ADME, organism-based; conditions: in vivo; method in brief: as §6
[35] = species on record: Rattus norvegicus; test: Regional brain distribution of [18F]-ACF radiolabeled compound in rat hypothalamus after 2 min; type: ADME, organism-based; conditions: in vivo; method in brief: as §2

**Q.** Which Ratio [1] does the source give for `CN(C)Cc1ccccc1Sc1cc(F)c(Cl)cc1N` here?
**A.** 1.43

**Q.** What about the Ratio [2] of the same molecule?
**A.** 3.23

**Q.** And the Dose/g [3]?
**A.** 0.69 % dose/organ

**Q.** What about the Ratio [4] of the same molecule?
**A.** 1

**Q.** And the Ratio [5]?
**A.** 2.06

**Q.** And the Dose/g [6]?
**A.** 0.26%

**Q.** And the Dose/g [7]?
**A.** 0.06 % dose/organ

**Q.** What about the Ratio [8] of the same molecule?
**A.** 1.89

**Q.** And the Dose/g [9]?
**A.** 0.28%

**Q.** What about the Dose/g [10] of the same molecule?
**A.** 0.04 % dose/organ

**Q.** What about the Ratio [11] of the same molecule?
**A.** 1.37

**Q.** What about the Ratio [12] of the same molecule?
**A.** 2.5

**Q.** What about the Dose/g [13] of the same molecule?
**A.** 1.69%

**Q.** And the Ratio [14]?
**A.** 1.52

**Q.** And the Dose/g [15]?
**A.** 5.9 % dose/organ

**Q.** What about the Ratio [16] of the same molecule?
**A.** 1

**Q.** And the Dose/g [17]?
**A.** 0.01 % dose/organ

**Q.** And the Dose/g [18]?
**A.** 0.18 % dose/organ

**Q.** And the Dose/g [19]?
**A.** 0.19%

**Q.** And the Ratio [20]?
**A.** 2.88

**Q.** What about the Dose/g [21] of the same molecule?
**A.** 0.11 % dose/organ

**Q.** And the Dose/g [22]?
**A.** 0.38%

**Q.** And the Ratio [23]?
**A.** 1.58

**Q.** And the Dose/g [24]?
**A.** 2.08 % dose/organ

**Q.** What about the Ratio [25] of the same molecule?
**A.** 1.93

**Q.** And the Dose/g [26]?
**A.** 0.28 % dose/organ

**Q.** And the Ratio [27]?
**A.** 2.23

**Q.** What about the Dose/g [28] of the same molecule?
**A.** 4.65%

**Q.** And the Ratio [29]?
**A.** 2.02

**Q.** And the Ratio [30]?
**A.** 1

**Q.** What about the Dose/g [31] of the same molecule?
**A.** 0.78 % dose/organ

**Q.** And the Dose/g [32]?
**A.** 0.67%

**Q.** What about the Dose/g [33] of the same molecule?
**A.** 0.09%

**Q.** And the Dose/g [34]?
**A.** 3.27 % dose/organ

**Q.** What about the Dose/g [35] of the same molecule?
**A.** 1.76%
